Measurements reported in ChEMBL document CHEMBL1144727, “Fragment based design of new H4 receptor-ligands with anti-inflammatory properties in vivo” (J Med Chem, 2008).
The source made the active and inactive calls. The rule behind the calls is not given here.

Key:
Histamine H4 receptor = Histamine H4 receptor (Homo sapiens, UniProt Q9H3N8); assay: Displacement of [3H]histamine from human histamine H4 receptor expressed in HEK293T cells; assay type: cell-based, HEK-293T
Histamine H1 receptor [1] = target: T1, Histamine H1 receptor (Homo sapiens, UniProt P35367); assay: Displacement of [3H]mepyramine from human histamine H1 receptor expressed in NIH3T3 cells at 10 uM; assay type: cell-based
In short: (§1)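 Single-point radioligand displacement at the human receptor, performed externally, with ligand at 10 μM. Reported as % inhibition of radioligand binding, measured in duplicate.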

[2] = target: Histamine H2 receptor (Homo sapiens) (UniProt P25021); assay: Displacement of [3H]aminopotentidine from human histamine H2 receptor expressed in COS7 cells at 10 uM; assay type: cell-based; settings: COS-7; in short: as §1
[3] = target: Histamine H3 receptor (Homo sapiens) (UniProt Q9Y5N1); assay: Displacement of [3H]Nalpha-methyl-histamine from human histamine H3 receptor expressed in […] cells at 10 uM; assay type: cell-based; settings: SK-N-MC; in short: as §1
Rattus norvegicus [4] = assay: Antiinflammatory activity in Wistar rat assessed as inhibition of carrageenan-induced paw edema at 10 mg/kg, sc after 2 hrs; assay type: functional, organism-based; parameters: dose 10 mg/kg
In short: (§2)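 Male Wistar rats (180–200 g), fasted; paw inflammation induced by subplantar injection of 0.1 mL 1% carrageenan in carboxymethylcellulose into left hind paw. Compound or vehicle (DMSO solution, freshly prepared) given s.c. at 0.1 mL per 100 g immediately before carrageenan. Paw volume by plethysmometer before injection and at 2, 4, 6 h; edema as % increase over preinjection value (=100). n = 6 per group.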

Rattus norvegicus [5] = assay: Antiinflammatory activity in Wistar rat assessed as inhibition of carrageenan-induced paw edema at 10 mg/kg, sc after 6 hrs; assay type: functional, organism-based; parameters: dose 10 mg/kg; in short: as §2
Histamine H1 receptor [6] = target: T1, Histamine H1 receptor; assay: Displacement of [3H]mepyramine from human histamine H1 receptor expressed in NIH3T3 cells; assay type: cell-based
Rattus norvegicus [7] = assay: Antiinflammatory activity in Wistar rat assessed as inhibition of carrageenan-induced paw edema at 30 mg/kg, sc after 2 hr; assay type: functional, organism-based; parameters: dose 30 mg/kg; in short: as §2

T1 sequence (P35367 whole entry): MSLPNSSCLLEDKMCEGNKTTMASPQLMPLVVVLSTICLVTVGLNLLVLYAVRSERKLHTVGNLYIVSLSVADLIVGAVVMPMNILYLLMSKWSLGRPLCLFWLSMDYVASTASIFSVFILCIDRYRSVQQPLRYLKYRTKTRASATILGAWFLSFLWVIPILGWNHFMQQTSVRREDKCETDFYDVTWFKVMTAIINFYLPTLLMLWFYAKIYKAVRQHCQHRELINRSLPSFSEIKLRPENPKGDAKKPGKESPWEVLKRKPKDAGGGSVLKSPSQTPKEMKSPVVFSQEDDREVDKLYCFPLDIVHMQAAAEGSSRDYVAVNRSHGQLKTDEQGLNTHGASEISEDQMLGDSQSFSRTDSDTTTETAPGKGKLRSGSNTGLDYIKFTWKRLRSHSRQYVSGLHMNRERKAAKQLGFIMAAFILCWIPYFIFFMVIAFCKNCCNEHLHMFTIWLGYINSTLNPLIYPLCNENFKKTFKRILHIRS
Chain of Histamine H3 receptor (Homo sapiens) (Q9Y5N1 whole entry): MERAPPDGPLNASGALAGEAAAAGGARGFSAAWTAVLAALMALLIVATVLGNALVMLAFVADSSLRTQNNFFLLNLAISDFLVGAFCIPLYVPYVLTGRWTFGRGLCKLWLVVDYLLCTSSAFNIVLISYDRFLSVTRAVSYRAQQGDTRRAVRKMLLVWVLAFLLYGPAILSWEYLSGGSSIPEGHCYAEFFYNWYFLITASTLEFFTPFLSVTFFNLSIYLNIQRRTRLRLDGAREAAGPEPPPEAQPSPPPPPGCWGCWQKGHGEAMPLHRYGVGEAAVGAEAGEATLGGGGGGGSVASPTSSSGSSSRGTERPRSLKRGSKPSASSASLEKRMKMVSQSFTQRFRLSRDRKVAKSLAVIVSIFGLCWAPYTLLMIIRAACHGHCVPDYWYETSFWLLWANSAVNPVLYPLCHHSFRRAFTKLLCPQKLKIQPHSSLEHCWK
Chain of Histamine H2 receptor (Homo sapiens) (P25021 whole entry): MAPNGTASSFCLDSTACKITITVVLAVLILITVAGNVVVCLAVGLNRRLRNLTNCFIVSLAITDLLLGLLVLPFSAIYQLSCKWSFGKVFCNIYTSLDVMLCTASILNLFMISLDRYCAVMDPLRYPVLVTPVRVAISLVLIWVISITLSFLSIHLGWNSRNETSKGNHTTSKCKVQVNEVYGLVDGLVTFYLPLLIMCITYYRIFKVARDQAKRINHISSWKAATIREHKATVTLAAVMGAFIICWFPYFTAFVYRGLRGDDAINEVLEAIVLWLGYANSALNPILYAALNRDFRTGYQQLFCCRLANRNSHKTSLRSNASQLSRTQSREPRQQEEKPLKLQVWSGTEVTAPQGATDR

Ki (Histamine H4 receptor) [nM]	Structure (SMILES)	further results
479	CN1CCN(c2nc3ccccc3nc2OCCc2ccccc2)CC1	
2950	CN1CCN(c2nc3ccccc3nc2OCCCCc2ccccc2)CC1	
1580	CN1CCN(c2nc3ccccc3nc2Oc2ccc(F)cc2)CC1	
2340	CN1CCN(c2nc3ccccc3nc2Oc2ccc(Cl)cc2)CC1	
2190	Cc1ccc(Oc2nc3ccccc3nc2N2CCN(C)CC2)cc1	
2690	CCN1CCN(c2nc3ccccc3nc2Cc2ccccc2)CC1	
363	CN1CCN(c2nc3ccccc3nc2Sc2ccccc2)CC1	
1290	CN1CCN(c2nc3ccccc3nc2Oc2cccnc2)CC1	
324	CN1CCN(c2nc3ccccc3nc2Oc2ccccc2)CC1	
7410	CN1CCN(c2nc3ccccc3nc2NCc2ccccc2)CC1	
575	Cc1cccc(Oc2nc3ccccc3nc2N2CCN(C)CC2)c1	
10200	CN1CCN(c2nc3ccccc3nc2-c2ccccc2)CC1	
39.8	CN1CCN(c2nc3ccccc3nc2Cc2ccccc2)CC1	inhibition (Histamine H1 receptor [1]): 86%; inhibition [2]: 62%; inhibition [3]: 26%; Ki (Histamine H1 receptor [6]): 741 nM; Activity (Rattus norvegicus [7]): Active
295	CN1CCN(c2nc3ccccc3nc2OCc2ccccc2)CC1	
468	CN1CCN(c2nc3ccccc3nc2OCc2ccccn2)CC1	

The remaining lines, values behind:

Structure (SMILES)	Ki (Histamine H4 receptor) [nM]	further results
COc1nc2cc(Cl)c(Cl)cc2nc1N1CCN(C)CC1	57.5	
CN1CCN(c2ccc3ccccc3n2)CC1	6920	
CN1CCN(c2nc3ccccc3nc2C(F)(F)F)CC1	2510	
COc1nc2ccccc2nc1N1CCN(C)CC1	339	
CN1CCN(c2nc3ccccc3nc2Cl)CC1	229	
COc1ccc(Oc2nc3ccccc3nc2N2CCN(C)CC2)cc1	2340	
CN1CCN(c2nc3ccccc3nc2Oc2ccc(Cl)c(Cl)c2)CC1	1700	
CN1CCN(c2cnc3cc(Cl)ccc3n2)CC1	91.2	
COc1nc2cc(Cl)ccc2nc1N1CCN(C)CC1	26.3	
Cc1nc2cc(Cl)c(Cl)cc2nc1N1CCN(C)CC1	63.1	
CN1CCN(c2ccc3cc(Cl)ccc3n2)CC1	589	
CN1CCN(c2nccc3ccccc23)CC1	20400	
CCOc1nc2ccccc2nc1N1CCN(C)CC1	229	
CN1CCN(c2nc3cc(Cl)c(Cl)cc3nc2CCc2ccccc2)CC1	3980	
CN1CCN(c2nc3cc(Cl)ccc3[nH]c2=O)CC1	11.7	
CN1CCN(c2nc3ccccc3nc2OCc2cccc(Cl)c2)CC1	269	

Structure (SMILES)	Ki (Histamine H4 receptor) [nM]	further results
CC(C)COc1nc2ccccc2nc1N1CCN(C)CC1	5750	
CN1CCN(c2nc3ccccc3nc2Oc2cccc(N(C)C)c2)CC1	1550	
CN1CCCN(c2nc3cc(Cl)ccc3[nH]c2=O)CC1	977	
CN1CCN(c2nc3cc(Cl)c(Cl)cc3[nH]c2=O)CC1	5.62	inhibition (Histamine H1 receptor [1]): 7%; inhibition [2]: 42%; inhibition [3]: 64%; Activity (Rattus norvegicus [4]): Active; Activity (Rattus norvegicus [5]): Active
CN1CCN(c2nc3ccccc3nc2OCc2ccc(Cl)cc2)CC1	2290	
COc1ccc(COc2nc3ccccc3nc2N2CCN(C)CC2)cc1	708	
CN1CCN(c2nc3ccccc3nc2OCc2ccncc2)CC1	4370	
CN1CCN(c2nc3ccccc3[nH]c2=O)CC1	61.7	
CN1CCN(c2cnc3ccccc3n2)CC1	891	
Cc1nc2ccccc2nc1N1CCN(C)CC1	200	
CN(C)CCCOc1nc2ccccc2nc1N1CCN(C)CC1	3980	
Cc1ccc(COc2nc3ccccc3nc2N2CCN(C)CC2)cc1	1380	
CN1CCN(c2nc3ccccc3nc2OCc2cccnc2)CC1	2950	
CN1CCN(c2nc3cc(Cl)c(Cl)cc3nc2Oc2ccccc2)CC1	1170	
CN1CCN(c2nc3ccccc3nc2OC2CCCCC2)CC1	13200	
